From ChEMBL document CHEMBL1127318, “Hypoxia-selective antitumor agents. 8. Bis(nitroimidazolyl)alkanecarboxamides: a new class of hypoxia-selective cytotoxins and hypoxic cell radiosensitisers” (J Med Chem, 1994)

Legend:
[1] = The ratio of aerobic CT10 to hypoxic CT10.; format: functional
Procedure, shortened: (§1)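 Clonogenic assay on stirred plateau-phase AA8 suspensions (10⁶/mL), gassed with 5% CO₂ in air or in N₂ after 60 min preequilibration. Survival sampled every 0.5–1 h up to 8 h at several drug concentrations. CT10 taken at each concentration. Interpolated aerobic CT10 divided by hypoxic CT10 at the same time; ranges cover 1–8 h exposure.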

[2] = tested on: UV4; test: Aerobic cytotoxicity against UV4 cells in a growth inhibition microassay; format: functional, Cricetulus griseus
Procedure, shortened: (§2)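 Cells kept as log-phase monolayers in antibiotic-free Alpha MEM with 10% heat-inactivated FCS. Per well: 200 AA8, 300 UV4, 50 EMT6 or 1000 FME cells. Drug added 24 h after seeding and removed after 18 h. Cell mass (protein, methylene blue absorbance) read 72–78 h after washout. IC50 = concentration giving 50% of the mean of eight controls on the same plate.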

[3] = tested on: CHO-AA8; test: Average intracellular compound concentration when the hypoxic SER=1.6.; format: functional, Cricetulus griseus
Procedure, shortened: (§3)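 Hypoxic stirred AA8 suspensions (10⁷ cells) incubated 30 min at the C1.6 concentration. Cells and supernatant separated by centrifugation and extracted into MeCN. Drug measured by C18 HPLC with formate pH 4.5/MeCN gradient, absorbance 320 nm. Values corrected for recovery using spiked medium or lysed pellets. Mean intracellular concentration calculated assuming 11.6 µL cell water and 1.1 µL pellet extracellular water per 10⁷ cells.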

[4] = tested on: CHO-AA8; test: Compound concentration at which sensitizer enhancement ratio =1.6 under hypoxia.; format: functional, Cricetulus griseus
Procedure, shortened: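 Stirred AA8 suspensions gassed 60 min with 5% CO2 in N2. Drug added 30 min before ⁶⁰Co irradiation at 37 °C (ca. 2 Gy/min, typically 6 Gy steps). Clonogenic survival taken against unirradiated cells from the same culture. Linear-quadratic fit gives D10; SER = D10 without/with drug, determined over a range of concentrations to estimate C1.6. Only concentrations with minimal drug toxicity during irradiation were used.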

[5] = tested on: EMT6; test: Aerobic cytotoxicity against murine mammary carcinoma EMT6 cells in a growth inhibition microassay; format: functional, Mus musculus; procedure, shortened: as §2
[6] = Partition coefficient (logP); format: physicochemical; conditions: octanol/water
Procedure, shortened: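 log P octanol computed with CLOGP rather than measured.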

[7] = Ratio of mean intracellular to extracellular compound concentration determined under hypoxic condition.; format: functional, cell-based
Procedure, shortened: (§4)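 AA8 suspension (10⁷ cells) made hypoxic with 5% CO₂ in N₂, exposed 30 min at 37 °C to drug at the C1.6. Supernatant and lysed pellet extracted in MeCN. Assayed by C18 HPLC (formate pH 4.5/MeCN gradient, 320 nm), corrected for spiked recoveries. Intracellular level from 11.6 µL cell water/10⁷ cells, with [¹⁴C]sucrose and ³H₂O spaces. Result expressed as Ci/Ce.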

[8] = tested on: FME; test: Aerobic cytotoxicity against human melanoma FME cells in a growth inhibition microassay; format: functional; procedure, shortened: as §2
[9] = tested on: CHO-AA8; test: (§5) Compound concentration required to reduce cell survival to 10% of control values under hypoxic condition; format: cell-based, Cricetulus griseus; conditions: chinese hamster
Procedure, shortened: (§6)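 Chinese hamster AA8 cells at plateau phase, 10⁶/mL, in magnetically stirred 10-mL suspensions. Gassed continuously with 5% CO₂ in N₂ (hypoxic) or in air (aerobic); cells and drug preequilibrated under the gas for 60 min. Clonogenic plating efficiency read every 0.5–1 h for up to 8 h at several drug concentrations. Concentration × time for 10% survival (CT10) estimated at each concentration.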

[10] = (§7) In vitro therapeutic index (aerobic IC50 / hypoxic C1.6); format: cell-based, Cricetulus griseus; conditions: chinese hamster, CHO-AA8 cells; read-out: TI
Procedure, shortened: (§8)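 Hypoxic C1.6: stirred AA8 gassed with 5% CO₂/N₂ 60 min, drug 30 min, ⁶⁰Co irradiation at 37 °C (~2 Gy/min). D10 from linear-quadratic fit; concentration giving SER 1.6 interpolated. Index = IC50/C1.6.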

[11] = tested on: CHO-AA8; test: Concentration required to reduce AA8 cell numbers to 50% of controls in a growth inhibition microassay; format: functional, cell-based; conditions: Cricetulus griseus; procedure, shortened: as §2
[12] = tested on: CHO-AA8; test: Average intracellular compound concentration when the hypoxic SER=1.6; format: functional, Cricetulus griseus; procedure, shortened: as §3
[13] = tested on: CHO-AA8; test: as §5; format: functional, Cricetulus griseus
Procedure, shortened: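 Plateau-phase AA8 cells (10⁶/mL) in magnetically stirred 10-mL cultures, gassed continuously with N2 plus 5% CO2. Cells and drug pre-equilibrated 60 min. Clonogenic plating every 0.5–1 h for up to 8 h at several concentrations. CT10 (concentration × time for 10% survival) estimated at each concentration.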

[14] = Ratio of mean intracellular to extracellular compound concentration determined under hypoxic conditions 30 mins after exposure to compound at C1.6 concentration; format: functional, cell-based; procedure, shortened: as §4
[15] = tested on: CHO-AA8; test: Average intracellular compound concentration where the hypoxia sensitizer enhancement ratio (SER)=1.6; format: functional, Cricetulus griseus; procedure, shortened: as §3
[16] = tested on: CHO-AA8; test: Average intracellular compound concentration where the sensitizer enhancement ratio (SER)=1.6 under hypoxia; format: functional, Cricetulus griseus; procedure, shortened: as §3
[17] = tested on: CHO-AA8; test: Compound concentration required to reduce cell survival to 10% of control values under hypoxic condition.; format: cell-based, Cricetulus griseus; conditions: chinese hamster; procedure, shortened: as §6
[18] = as §7; format: functional; procedure, shortened: as §8
[19] = tested on: CHO-AA8; test: as §7; format: functional, Cricetulus griseus
Procedure, shortened: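 C1.6 is the concentration giving SER 1.6 in hypoxic stirred AA8 suspensions exposed to drug for 30 min before ⁶⁰Co irradiation at 37 °C.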

[20] = The ratio of aerobic CT10 to hypoxic CT10; format: functional; procedure, shortened: as §1

| SMILES | Ratio [1] | Hypersensitivity factor [2] | C1.6 [3] | C1.6 [4] | Hypersensitivity factor [5] | logP [6] | Uptake ratio [7] | Hypersensitivity factor [8] | CT10 [9] | selectivity ratio [10] | IC50 [11] | C1.6 [12] | CT10 [13] | Uptake ratio [14] | C1.6 [15] | C1.6 [16] | CT10 [17] | TI [18] | TI [19] | Ratio [20] |
| --- | --- | --- | --- | --- | --- | --- | --- | --- | --- | --- | --- | --- | --- | --- | --- | --- | --- | --- | --- | --- |
| Cc1ncc([N+](=O)[O-])n1CCNC(=O)CCCn1ccnc1[N+](=O)[O-] | 8 | 1.4 | 0.21 mM | 0.63 mM | 1.3 | -1.28 | 0.33 | 4.6 | 0.37 mM-hr | 11 | 7.2 mM |  |  |  |  |  |  |  |  |  |
| O=C(CCCn1ccnc1[N+](=O)[O-])NCCn1ccnc1[N+](=O)[O-] | > 6 |  |  | 1.54 mM |  | -1.55 | 0.5 |  | 3.4 mM-hr | 1.7 |  | 0.77 mM |  |  |  |  |  |  |  |  |
| Cc1ncc([N+](=O)[O-])n1CCNC(=O)CCCCCn1ccnc1[N+](=O)[O-] | > 17 |  | 0.36 mM | 0.65 mM |  | -0.22 | 0.55 |  |  | 1.2 |  |  | 1.5 mM-hr |  |  |  |  |  |  |  |
| COCC(O)Cn1ccnc1[N+](=O)[O-] (centres undefined) [MISONIDAZOLE] | 25 | 1.4 |  |  | 3.6 |  |  | 1.9 |  |  |  |  |  | 0.9 | 0.4 mM | 0.43 mM | 8.3 mM-hr | 28 |  |  |
| O=C(CCn1ccnc1[N+](=O)[O-])NCCCn1ccnc1[N+](=O)[O-] | 6.5 | 1.2 |  |  | 3.5 | -1.55 |  | 3.9 | 2.5 mM-hr |  | 6.1 mM |  |  |  |  |  |  |  |  |  |
| O=[N+]([O-])c1nccn1CC(O)CNCCBr (centres undefined) | 20 | 5.9 |  | 0.13 mM | 1.6 |  |  | 1 | 0.18 mM-hr |  | 0.15 mM |  |  |  |  |  |  |  | 1.1 |  |
| O=C(CCCn1ccnc1[N+](=O)[O-])NCCn1cncc1[N+](=O)[O-] | > 30 |  | 0.27 mM | 0.9 mM | >1.7 | -1.55 | 0.3 | >2.1 | 0.8 mM-hr | > 4.7 | > 4.2 mM |  |  |  |  |  |  |  |  |  |
| Cc1ncc([N+](=O)[O-])n1CCO [METRONIDAZOLE] |  | 1 |  |  | 1 |  |  | 1 | 100 mM-hr | 1.7 | 23 mM |  |  | 1.3 | 17.3 mM | 13.3 mM |  |  |  | 5 |
| O=C(CCCn1ccnc1[N+](=O)[O-])NCCn1cnc([N+](=O)[O-])c1 |  |  | >0.36 mM | >1.1 mM |  | -1.55 |  |  | > 15 mM-hr | < 1.6 |  |  |  |  |  |  |  |  |  |  |
| O=C(CCCn1ccnc1[N+](=O)[O-])NCCn1ccnc1 | 8 | 1.3 |  |  | 4.2 | 1.32 |  | 3 |  |  | 24 mM |  |  | 0.33 | 1.32 mM | 4 mM | 26 mM-hr | 6 |  |  |
| Cc1ncc([N+](=O)[O-])n1CCNC(=O)Cn1ccnc1[N+](=O)[O-] | 2.4 | 1 | 0.54 mM | 1.08 mM | 2.2 | -1.03 | 0.5 | 2.1 | 11 mM-hr | 4.3 | 4.7 mM |  |  |  |  |  |  |  |  |  |
| Cc1ncc([N+](=O)[O-])n1CCNC(=O)Cn1c([N+](=O)[O-])cnc1C | 2 | 1 | 4.1 mM | 2.7 mM | 4.4 | -0.76 | 1.5 | 2.3 |  | 2.8 | 7.7 mM |  |  |  |  |  | 50 mM-hr |  |  |  |
| Cc1ncc([N+](=O)[O-])n1CCNC(=O)CCCCn1ccnc1[N+](=O)[O-] | > 7 | 1.2 | 0.48 mM | 0.93 mM | 1.7 | -0.79 | 0.52 | 3.5 | 6 mM-hr | 4 | 3.8 mM |  |  |  |  |  |  |  |  |  |
| Cc1ncc([N+](=O)[O-])n1CCNC(=O)CCn1ccnc1[N+](=O)[O-] | > 7 | 0.9 | 0.42 mM | 0.7 mM | 2.5 | -0.99 | 0.6 | 2.9 | 12 mM-hr | 7.9 | 5.5 mM |  |  |  |  |  |  |  |  |  |
